Legend:
Type in all cases: in vivo, Drosophila melanogaster
[1] = tested on: Tip60-RNAi knockdown Drosophila larvae; details: oral in food; for Performance in rescuing locomotor defects (in words): compared to CTB
[2] = tested on: Tip60-RNAi-2 Drosophila larvae; test: Larval locomotor assay in second Tip60-RNAi line; details: 100 uM, line crossing in 30 seconds
How it was run: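 elavC155-Gal4 × UAS-Tip60 RNAi-2 progeny (w1118 background) are reared from hatching on food containing the test compound in DMSO (final DMSO ≤0.01%) or vehicle. Wandering third-instar larvae are rinsed and placed on a 2.5% agar plate over a 0.5 cm × 0.5 cm grid. After 1 min acclimation, head line crossings are counted over 30 s. Analysis is one-way ANOVA with Dunnett's comparisons.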

[3] = tested on: AD-associated APP Drosophila third-instar larvae; test: Larval locomotor assay in AD-associated APP model
How it was run: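 elavC155-Gal4/UAS-APP larvae (w1118 background), with parental crosses set on food containing the test compound in DMSO (final DMSO ≤0.01%) or DMSO alone, so larvae feed from hatching. Wandering third instars of either sex are rinsed in distilled water, placed on 2.5% agar over a 0.5 cm grid, and acclimated 1 min. Read-outs are speed (mm/s, video tracking) and head line crossings in 30 s. Analysis is one-way ANOVA with Dunnett's test.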

Cn1cc(C(=O)COc2ccccc2C(=O)Nc2ccc(Cl)c(C(F)(F)F)c2)cn1 [C1, N-[4-chloro-3-(trifluoromethyl)phenyl]-2-[2-(1-methyl-1H-pyrazol-4-yl)-2-oxoethoxy]benzamide]
Performance in rescuing locomotor defects (in words) [1]: low-performing

COC(=O)CCC(=O)COc1ccccc1C(=O)Nc1ccc(Cl)c(C(F)(F)F)c1 [C2, Methyl 5-(2-{[4-chloro-3-(trifluoromethyl)phenyl]carbamoyl}phenoxy)-4-oxopentanoate]
Performance in rescuing locomotor defects (in words) [1]: highest performers | Rescue of locomotor deficits (in words) [2]: rescued locomotor deficits | Sustained effects to complete the assay and reach the wall (in words) [3]: sustained effects | Concentration significantly rescuing larval locomotor ability ([3]; oral in food): ≥ 50 µM

O=C(Nc1ccc(Cl)c(C(F)(F)F)c1)c1ccccc1OCC(=O)N1CCNC1=O [C4, N-[4-Chloro-3-(trifluoromethyl)phenyl]-2-[2-oxo-2-(2-oxo-1-imidazolidinyl)ethoxy]benzamide]
Performance in rescuing locomotor defects (in words) [1]: no effect

CCOCCC(O)COc1ccccc1C(=O)Nc1ccc(Cl)c(C(F)(F)F)c1 (stereo not shown) [C5, N-[4-Chloro-3-(trifluoromethyl)phenyl]-2-(4-ethoxy-2-hydroxybutoxy)benzamide]
Performance in rescuing locomotor defects (in words) [1]: highest performers

CC(C)CNC(=O)COc1ccccc1C(=O)Nc1ccc(Cl)c(C(F)(F)F)c1 [C6, N-[4-Chloro-3-(trifluoromethyl)phenyl]-2-[2-(isobutylamino)-2-oxoethoxy]benzamide]
Performance in rescuing locomotor defects (in words) [1]: low-performing

O=C(Nc1ccc(Cl)c(C(F)(F)F)c1)c1ccccc1OCC(=O)C1CCOCC1 [C7, N-[4-Chloro-3-(trifluoromethyl)phenyl]-2-[2-oxo-2-(tetrahydro-2H-pyran-4-yl)ethoxy]benzamide]
Performance in rescuing locomotor defects (in words) [1]: low-performing

CNC(=O)NC(=O)COc1ccccc1C(=O)Nc1ccc(Cl)c(C(F)(F)F)c1 [C8, N-[4-Chloro-3-(trifluoromethyl)phenyl]-2-{2-[(methylcarbamoyl)amino]-2-oxoethoxy}benzamide]
Performance in rescuing locomotor defects (in words) [1]: highest performers

COC(=O)CNC(=O)COc1ccccc1C(=O)Nc1ccc(Cl)c(C(F)(F)F)c1 [C9, Methyl N-[(2-{[4-chloro-3-(trifluoromethyl)phenyl]carbamoyl}phenoxy)acetyl]glycinate]
Performance in rescuing locomotor defects (in words) [1]: low-performing

O=C(COc1ccccc1C(=O)Nc1ccc(Cl)c(C(F)(F)F)c1)NCC1CC1 [C10, N-[4-Chloro-3-(trifluoromethyl)phenyl]-2-{2-[(cyclopropylmethyl)amino]-2-oxoethoxy}benzamide]
Performance in rescuing locomotor defects (in words) [1]: low-performing

CCOc1ccccc1C(=O)Nc1ccc(Cl)c(C(F)(F)F)c1 [CTB, N-[4-chloro-3-(trifluoromethyl)phenyl]-2-ethoxybenzamide, reference compound]
Rescue of locomotor ability (in words) ([1]; 10 to 100 μM): significant rescue

From paper PMC11978860 (Nature Communications, 2025)
